This note sets out measurements from ChEMBL document CHEMBL1139484, “Design, synthesis, and binding studies of new potent ligands of cannabinoid receptors” (J Med Chem, 2005).

Experiment [1] deals with Cannabinoid receptor 1 (Homo sapiens, UniProt P21554). The experiment can be described thus: Displacement of [3H]CP-55940 from human CB1 receptor expressed in COS cells. Format: cell-based. A general note: In a radioligand displacement assay an active substance lowers the binding of a labelled ligand.
Cannabinoid receptor 1, sequence (P21554 whole entry): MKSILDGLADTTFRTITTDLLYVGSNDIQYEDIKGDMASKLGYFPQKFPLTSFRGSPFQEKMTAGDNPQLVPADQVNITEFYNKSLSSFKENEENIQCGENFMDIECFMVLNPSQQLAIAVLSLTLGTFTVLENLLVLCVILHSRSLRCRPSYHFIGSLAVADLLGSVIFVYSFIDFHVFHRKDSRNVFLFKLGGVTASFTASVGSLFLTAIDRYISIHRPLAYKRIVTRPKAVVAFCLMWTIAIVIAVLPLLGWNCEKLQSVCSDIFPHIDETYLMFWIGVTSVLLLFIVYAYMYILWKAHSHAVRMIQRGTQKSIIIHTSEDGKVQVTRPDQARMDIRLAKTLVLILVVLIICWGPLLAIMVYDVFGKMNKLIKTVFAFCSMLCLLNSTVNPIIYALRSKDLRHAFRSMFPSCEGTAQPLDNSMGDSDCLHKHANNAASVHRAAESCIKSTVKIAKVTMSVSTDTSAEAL
Experiment [2] addresses Cannabinoid receptor 2 (Homo sapiens, UniProt P34972). Kind of experiment: Displacement of [3H]CP-55940 from human CB2 receptor expressed in COS cells. Format: cell-based.
Experiment [3] is described as follows: Inhibition of anandamide membrane transporter in RBL-2H3 cells assessed as [14C]anandamide uptake. The class given is cell-based, Rattus norvegicus. Put shortly: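 RBL-2H3 cells incubated with [14C]anandamide (4 µM) for 5 min at 37 °C, with or without varying inhibitor concentrations. Medium extracted with CHCl3/CH3OH (2:1); residual radioactivity taken as measure of uptake. IC50 from fit; mean of 3 experiments.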

The target of experiment [4] is T1, Fatty-acid amide hydrolase 1 (Rattus norvegicus, UniProt P97612).
T1 sequence (P97612 whole entry): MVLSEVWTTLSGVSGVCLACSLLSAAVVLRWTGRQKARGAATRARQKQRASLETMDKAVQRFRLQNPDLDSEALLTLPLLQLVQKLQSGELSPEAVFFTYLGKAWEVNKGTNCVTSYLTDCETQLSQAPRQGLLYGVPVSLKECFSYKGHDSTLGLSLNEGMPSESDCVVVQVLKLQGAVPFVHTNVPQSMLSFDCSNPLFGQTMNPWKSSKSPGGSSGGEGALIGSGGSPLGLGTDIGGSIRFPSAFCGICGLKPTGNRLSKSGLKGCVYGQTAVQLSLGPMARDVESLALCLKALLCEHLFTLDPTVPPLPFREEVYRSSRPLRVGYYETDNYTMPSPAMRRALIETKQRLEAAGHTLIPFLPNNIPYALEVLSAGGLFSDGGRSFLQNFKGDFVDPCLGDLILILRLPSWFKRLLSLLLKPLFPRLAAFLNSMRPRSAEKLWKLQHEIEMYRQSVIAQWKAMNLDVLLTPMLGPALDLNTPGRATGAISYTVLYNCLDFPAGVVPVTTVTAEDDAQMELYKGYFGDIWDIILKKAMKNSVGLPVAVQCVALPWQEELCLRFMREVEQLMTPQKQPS
The experiment can be described thus: Inhibition of rat brain FAAH assessed as [14C]anandamide hydrolysis. The method, boiled down: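 Rat brain membranes incubated with [14C]anandamide (6 µM) and increasing compound concentrations in 50 mM Tris-HCl pH 9, 30 min, 37 °C. Mixture extracted with 2 volumes CHCl3/CH3OH (2:1); [14C]ethanolamine in aqueous phase counted by scintillation. IC50 reported; mean of 3 experiments.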

Experiment [5] deals with Cannabinoid receptor (Homo sapiens) (UniProt P34972+P21554). The experiment can be described thus: Selectivity for human CB2 receptor over human CB1 receptor. Format: protein assay. The method, boiled down: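 Ratio of Ki values from [3H]CP-55,940 (0.5 nM) displacement on P2 membranes of COS cells transfected with human CB1 or CB2; Ki from IC50 by Cheng-Prusoff, mean of 3 experiments.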
Cannabinoid receptor (Homo sapiens), sequence (P21554 whole entry, looked up): as the sequence (P21554 whole entry) above
Cannabinoid receptor (Homo sapiens), sequence (P34972 whole entry, looked up): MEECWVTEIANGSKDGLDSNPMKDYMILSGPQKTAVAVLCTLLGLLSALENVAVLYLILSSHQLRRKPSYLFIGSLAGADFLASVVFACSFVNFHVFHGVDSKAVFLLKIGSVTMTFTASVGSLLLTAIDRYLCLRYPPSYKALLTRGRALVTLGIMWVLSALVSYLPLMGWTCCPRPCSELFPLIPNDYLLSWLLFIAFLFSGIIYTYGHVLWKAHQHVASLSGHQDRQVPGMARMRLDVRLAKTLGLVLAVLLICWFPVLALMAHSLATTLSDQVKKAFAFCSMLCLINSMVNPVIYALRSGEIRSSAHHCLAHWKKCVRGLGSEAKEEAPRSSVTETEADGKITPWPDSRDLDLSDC

Cannabinoid receptor 2, sequence (P34972 whole entry): as the sequence (P34972 whole entry, looked up) above

As to `CCCCCc1cc(O)cc(OCCCCCCCCCCCCCCCC(=O)NC2CC2)c1`, in experiment [1], the Ki is over 10 µM.

Regarding `O=C(CCCCCCCCCCCCCCCOc1cccc(O)c1)Nc1ccc(O)cc1`, the inhibition constant (Ki) in experiment [2] is 10 µM. In other words, the double-digit micromolar range. On to `CCCCCc1cc(O)cc(OCCCCCCCCCCC(=O)NCCO)c1`, for which the 50% inhibitory concentration (IC50) in experiment [3] worked out at 25 µM. Turning to `CCCCCCc1ccc(OCCCCCCCCCCC(=O)NCCO)cc1O`, the Ki in experiment [1] was over 10 µM. Still for that read-out and setting: the figure for `CCCCCCc1ccc(OCCCCCCCCCCCCCCCC(=O)Nc2ccc(O)cc2)cc1O` is over 10 µM. As to `CCCCCCc1ccc(O)cc1OCCCCCCCCCCC(=O)NC1CC1`, the IC50 in experiment [4] was over 25 µM; in experiment [3] it was 13 µM. For the molecule `CCCCCCc1ccc(OCCCCCCCCCCC(=O)NC2CC2)cc1O`, the inhibition constant Ki in experiment [1] was over 10 µM. Also, the half-maximal inhibitory concentration (IC50) in experiment [3] is over 25 µM. The Selectivity ratio in experiment [5] stood at 26.

Turning to `O=C(CCCCCCCCCCOc1cccc(O)c1)NC1CC1`, in experiment [1], the inhibition constant (Ki) is over 10 µM. In the case of `CCCCCCCCCCCCCCCc1cccc(OCCCCCC(=O)NCCO)c1`, the IC50 in experiment [3] was over 25 µM. In turn, `O=C(CCCCCCCCCCCCCCCOc1cccc(O)c1)NCCO` displayed an inhibition constant Ki in experiment [1] of over 10 µM.

Turning to `CCCCCCc1ccc(O)cc1OCCCCCCCCCCC(=O)Nc1ccc(O)cc1`, the IC50 in experiment [3] was over 25 µM. `O=C(CCCCCCCCCCOc1cccc(O)c1)NCCO` yielded a Ki in experiment [1] of over 10 µM. As for `O=C(CCCCCCCCCCOc1cccc(O)c1)Nc1ccc(O)cc1`, in experiment [2], the inhibitory constant (Ki) was over 10 µM. Consider `CCCCCCc1ccc(OCCCCCCCCCCC(=O)Nc2ccc(O)cc2)cc1O`, for which the inhibition constant (Ki) in experiment [2] is over 10 µM. In addition, the concentration for half-maximal inhibition (IC50) in experiment [3] was over 25 µM. With `CCCCCc1cc(O)cc(OCCCCCCCCCCC(=O)NC2CC2)c1`, in experiment [3], the IC50 was determined as 17 µM. On the same count and under the same terms, with `CCCCCCc1ccc(O)cc1OCCCCCCCCCCC(=O)NCCO` the figure was over 25 µM. On to `CCCCCCCCCCCCCCCc1cccc(OCCCCCC(=O)Nc2ccc(O)cc2)c1`, for which, in experiment [3], the IC50 is over 25 µM. As to `CCCCCCc1ccc(O)cc1OCCCCCC(=O)NCCO`, in experiment [2], the Ki was over 10 µM. Regarding `CCCCCc1cc(O)cc(OCCCCCCCCCCCCCCCC(=O)Nc2ccc(O)cc2)c1`, the inhibition constant (Ki) in experiment [1] was over 10 µM.

One may read the Ki as a measure of affinity in units of concentration, obtained from inhibition or displacement. A low value points to a stronger hold on the target. For orientation: IC50 means the concentration at which inhibition is half-maximal.
